Assay [1] deals with HeLa. The experiment in a line: Cytotoxicity against human HeLa cells after 6 days by SRB assay. The format is functional, cell-based. The note with it: 144 h. In outline: (§1)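 Seeded at 3000−5000 cells/well and exposed for 6 days to compounds diluted from 10 mg/mL DMSO stocks. The top final concentration was 50 μg/mL, carrying 0.5% DMSO final. Cells were ethanol-fixed and stained with sulforhodamine, with absorbance read at 540 nm against untreated controls. IC50 was interpolated from plots of percent control absorbance versus dose.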
Background: In SRB staining, fixed cells bind dye roughly in proportion to their protein.

For assay [2], the system named is HT-29. The experiment in a line: Cytotoxicity against human HT-29 cells after 6 days by SRB assay. The format is functional, cell-based. The note with it: HT-29, 144 h. Summed up: as §1
Assay [3] relates to NFF. Put plainly: Cytotoxicity against human NFF cells after 6 days by SRB assay. The format is cell-based. The note with it: 144 h. Summed up: as §1
Assay [4] deals with MM96L. Put plainly: Cytotoxicity against human MM96L cells after 6 days by SRB assay. In kind it is functional, cell-based. The note with it: 144 h. Summed up:
as §1

Assay [5] relates to MCF7. Put plainly: Cytotoxicity against human MCF7 cells after 6 days by SRB assay. The format is functional, cell-based. As to conditions: MCF7, 144 h. Summed up:
as §1

The subject of assay [6] is K562. The experiment in a line: Cytotoxicity against human K562 cells after 6 days by MTS assay. The note with it: K562, 144 h. Background: Tetrazolium assays rely on reduction of a dye to a coloured formazan, in cell work by metabolically active cells.

In brackets after ≈: the same amount, converted by molar mass.

`CC(C)[C@H](O)[C@H](O)C[C@@H](C)[C@H]1[C@@H](O)C[C@H]2[C@@H]3C[C@@H](O)[C@H]4C[C@@H](O)CC[C@]4(C)[C@H]3CC[C@]12C`: the IC50 (usually the concentration that gives 50% inhibition) in assay [1] is 12 µg/mL (≈ 26.5 µM); in assay [2] it was 11 µg/mL (≈ 24.3 µM); in assay [3] it was 22 µg/mL (≈ 48.6 µM); in assay [4], 8.5 µg/mL (≈ 18.8 µM); in assay [5], 13 µg/mL (≈ 28.7 µM); in assay [6], 7 µg/mL (≈ 15.5 µM).
Regarding `CC(C)[C@@H]1OC(C)(C)O[C@@H]1C[C@@H](C)[C@H]1[C@@H](O)C[C@H]2[C@@H]3C[C@@H](O)[C@H]4C[C@@H](O)CC[C@]4(C)[C@H]3CC[C@]12C`, the IC50 in assay [1] turned out to be 4.3 µg/mL (≈ 8.73 µM); in assay [2], 3.5 µg/mL (≈ 7.1 µM); in assay [3], 10 µg/mL (≈ 20.3 µM); in assay [4] it was 5 µg/mL (≈ 10.1 µM); in assay [5], 5 µg/mL (≈ 10.1 µM); in assay [6] it was 8.5 µg/mL (≈ 17.3 µM).
As for `CC(C)[C@H](O)[C@H](O)C[C@@H](C)[C@H]1[C@@H](O[C@@H]2O[C@H](CO)[C@@H](O)[C@H](O)[C@H]2O)C[C@H]2[C@@H]3CC(=O)[C@H]4C[C@@H](O[C@@H]5O[C@H](CO[C@@H]6O[C@H](CO)[C@@H](O)[C@H](O)[C@H]6O)[C@@H](O)[C@H](O)[C@H]5O)CC[C@]4(C)[C@H]3CC[C@]12C`, the IC50 in assay [1], in assay [2], in assay [3], in assay [4], in assay [5] and in assay [6] was above 50 µg/mL each time.
As for `CC(C)[C@H](O)[C@H](O)C[C@@H](C)[C@H]1[C@@H](O[C@@H]2O[C@H](CO)[C@@H](O)[C@H](O)[C@H]2O)C[C@H]2[C@@H]3C[C@@H](O)[C@H]4C[C@@H](O[C@@H]5O[C@H](CO[C@@H]6O[C@H](CO)[C@@H](O)[C@H](O)[C@H]6O)[C@@H](O)[C@H](O)[C@H]5O)CC[C@]4(C)[C@H]3CC[C@]12C` [CHAMAELIROSIDE E], the IC50 in assay [1], in assay [2], in assay [3], in assay [4], in assay [5] and in assay [6] was above 50 µg/mL in each case.
For the compound `C[C@@H]1CC[C@@]2(OC1)O[C@H]1C[C@H]3[C@@H]4CC=C5C[C@@H](O)CC[C@]5(C)[C@H]4CC[C@]3(C)[C@H]1[C@@H]2C` [DISOGENIN], the IC50 in assay [1], in assay [2], in assay [3], in assay [4], in assay [5] and in assay [6] was above 50 µg/mL in each case.
For `C[C@@H](CO)CC[C@H](O)[C@@H](C)[C@H]1[C@@H](O)C[C@H]2[C@@H]3CC=C4C[C@@H](O)CC[C@]4(C)[C@H]3CC[C@]12C`, the IC50 in assay [1], in assay [2], in assay [3], in assay [4], in assay [5] and in assay [6] was above 50 µg/mL throughout.
Consider `CC(C)[C@H](O[C@@H]1O[C@H](C)[C@H](O)[C@H](O)[C@H]1O)[C@H](O)C[C@@H](C)[C@H]1[C@@H](O)C[C@H]2[C@@H]3C[C@@H](O)[C@H]4C[C@@H](O[C@@H]5O[C@H](CO[C@@H]6O[C@H](CO)[C@@H](O)[C@H](O)[C@H]6O)[C@@H](O)[C@H](O)[C@H]5O)CC[C@]4(C)[C@H]3CC[C@]12C` [CHAMAELIROSIDE B], for which the IC50 in assay [1], in assay [2], in assay [3], in assay [4], in assay [5] and in assay [6] was above 50 µg/mL throughout.
Take `CC(C)[C@H](O)[C@H](O)C[C@@H](C)[C@H]1[C@@H](O)C[C@H]2[C@@H]3CC(=O)[C@H]4C[C@@H](O[C@@H]5O[C@H](CO[C@@H]6O[C@H](CO)[C@@H](O)[C@H](O)[C@H]6O)[C@@H](O)[C@H](O)[C@H]5O)CC[C@]4(C)[C@H]3CC[C@]12C`: the IC50 in assay [1], in assay [2], in assay [3], in assay [4], in assay [5] and in assay [6] was above 50 µg/mL throughout.
Regarding `CC(=O)O[C@H]1CC[C@@]2(C)C(=CC[C@H]3[C@@H]4C[C@H](OC(C)=O)[C@H]([C@H](C)C(=O)CC[C@@H](C)CO)[C@@]4(C)CC[C@@H]32)C1`, the IC50 is 2.8 µg/mL (≈ 5.42 µM) in assay [1]; 0.8 µg/mL (≈ 1.55 µM) in assay [2]; 2 µg/mL (≈ 3.87 µM) in assay [3]; 1 µg/mL (≈ 1.94 µM) in assay [4]; 0.8 µg/mL (≈ 1.55 µM) in assay [5]; 1.7 µg/mL (≈ 3.29 µM) in assay [6].
Regarding `CC(C)[C@H](O[C@@H]1O[C@H](C)[C@H](O)[C@H](O)[C@H]1O)[C@H](O)C[C@@H](C)[C@H]1[C@@H](O)C[C@H]2[C@@H]3CC(=O)[C@H]4C[C@@H](O[C@@H]5O[C@H](CO[C@@H]6O[C@H](CO)[C@@H](O)[C@H](O)[C@H]6O)[C@@H](O)[C@H](O)[C@H]5O)CC[C@]4(C)[C@H]3CC[C@]12C`, the IC50 in assay [1], in assay [2], in assay [3], in assay [4], in assay [5] and in assay [6] was above 50 µg/mL throughout.
With `CC(C)[C@H](O)[C@H](O)C[C@@H](C)[C@H]1[C@@H](O)C[C@H]2[C@@H]3CC(=O)[C@H]4C[C@@H](O)CC[C@]4(C)[C@H]3CC[C@]12C`, the IC50 in assay [1] came out at 15 µg/mL (≈ 33.3 µM); in assay [2] it was 13 µg/mL (≈ 28.8 µM); in assay [3], 17 µg/mL (≈ 37.7 µM); in assay [4], 4.5 µg/mL (≈ 9.99 µM); in assay [5] it was 15 µg/mL (≈ 33.3 µM); in assay [6], 5 µg/mL (≈ 11.1 µM).
As for `C[C@H](CC[C@H](O)[C@@H](C)[C@H]1[C@@H](O)C[C@H]2[C@@H]3CC=C4C[C@@H](O[C@@H]5O[C@H](CO)[C@@H](O)[C@H](O)[C@H]5O)CC[C@]4(C)[C@H]3[C@H](O)C[C@]12C)CO[C@@H]1O[C@H](CO)[C@@H](O)[C@H](O)[C@H]1O` [HELOSIDE A], the IC50 in assay [1], in assay [2], in assay [3], in assay [4], in assay [5] and in assay [6] was above 50 µg/mL throughout.
As to `CC(=O)O[C@@H]1[C@H](O)[C@@H](O)[C@H](O[C@@H](C(C)C)[C@H](O)C[C@@H](C)[C@H]2[C@@H](O)C[C@H]3[C@@H]4C[C@@H](O)[C@H]5C[C@@H](O[C@@H]6O[C@H](CO[C@@H]7O[C@H](CO)[C@@H](O)[C@H](O)[C@H]7O)[C@@H](O)[C@H](O)[C@H]6O)CC[C@]5(C)[C@H]4CC[C@]23C)O[C@@H]1C` [CHAMAELIROSIDE C], the IC50 in assay [1], in assay [2], in assay [3], in assay [4], in assay [5] and in assay [6] was above 50 µg/mL throughout.
In the case of `CC(=O)OC[C@H](C)CC[C@H](OC(C)=O)[C@@H](C)[C@H]1[C@@H](OC(C)=O)C[C@H]2[C@@H]3CC=C4C[C@@H](OC(C)=O)CC[C@]4(C)[C@H]3CC[C@]12C`, the IC50 in assay [1] stood at 16 µg/mL (≈ 26.5 µM); in assay [2], 4.5 µg/mL (≈ 7.47 µM); in assay [3], 12 µg/mL (≈ 19.9 µM); in assay [4] it was 3.5 µg/mL (≈ 5.81 µM); in assay [5], 11 µg/mL (≈ 18.2 µM); in assay [6] it was 4.5 µg/mL (≈ 7.47 µM).
For `CC(C)[C@H](O)[C@H](O)C[C@@H](C)[C@H]1[C@@H](O)C[C@H]2[C@@H]3C[C@@H](O)[C@H]4C[C@@H](O[C@@H]5O[C@H](CO[C@@H]6O[C@H](CO)[C@@H](O)[C@H](O)[C@H]6O)[C@@H](O)[C@H](O)[C@H]5O)CC[C@]4(C)[C@H]3CC[C@]12C` [CHAMAELIROSIDE A], the IC50 in assay [1], in assay [2], in assay [3], in assay [4], in assay [5] and in assay [6] was above 50 µg/mL each time.
Turning to `CC(=O)OC[C@H](C)CC[C@@H](OC(C)=O)[C@@H](C)[C@H]1[C@@H](OC(C)=O)C[C@H]2[C@@H]3CC=C4C[C@@H](OC(C)=O)CC[C@]4(C)[C@H]3CC[C@]12C`, the IC50 in assay [1] came out at 13 µg/mL (≈ 21.6 µM); in assay [2] it was 6.5 µg/mL (≈ 10.8 µM); in assay [3], 13 µg/mL (≈ 21.6 µM); in assay [4], 4.5 µg/mL (≈ 7.47 µM); in assay [5], 7.5 µg/mL (≈ 12.4 µM); in assay [6] it was 8.5 µg/mL (≈ 14.1 µM).
For the compound `C[C@@H](CO)CC[C@@H](O)[C@@H](C)[C@H]1[C@@H](O)C[C@H]2[C@@H]3CC=C4C[C@@H](O)CC[C@]4(C)[C@H]3CC[C@]12C`, the 50% inhibitory concentration (IC50) in assay [1], in assay [2], in assay [3], in assay [4], in assay [5] and in assay [6] was above 50 µg/mL in each case.
Regarding `C[C@@H](CO)CC[C@H](O)[C@@H](C)[C@H]1[C@@H](O)C[C@H]2[C@@H]3CC=C4C[C@@H](O)CC[C@]4(C)[C@H]3[C@H](O)C[C@]12C` [HELOGENIN], the IC50 in assay [1], in assay [2], in assay [3], in assay [4], in assay [5] and in assay [6] was above 50 µg/mL in each case.

Source of the values: ChEMBL document CHEMBL2086280, “Structure and bioactivity of steroidal saponins isolated from the roots of Chamaelirium luteum (false unicorn)” (J Nat Prod, 2012).
